Reference: ChEMBL document CHEMBL4038284, “Synthesis of novel quinoline-based 4,5-dihydro-1H-pyrazoles as potential anticancer, antifungal, antibacterial and antiprotozoal agents” (Eur J Med Chem, 2017)
≈ marks a conversion by molar mass, not a printed value.

Experiments:
Klebsiella pneumoniae [1] = experiment: Antibacterial activity against ESBL positive Klebsiella pneumoniae ATCC 700603 after 24 hrs by resazurin dye based microdilution assay; format: functional; conditions: Klebsiella pneumoniae, 700603, 24 h
How it was run: (§1)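 MIC taken as the lowest concentration giving visible inhibition and/or by resazurin (1 mg/mL). Gentamicin was the control. Run in duplicate, repeated at least three times.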

Klebsiella pneumoniae [2] = experiment: Antibacterial activity against carbapenemase positive Klebsiella pneumoniae BAA 1705 after 24 hrs by resazurin dye based microdilution assay; format: functional; conditions: BAA 1705, 24 h; how it was run: as §1
Leishmania panamensis = experiment: Antileshmanial activity against EpiR/GFP fused Leishmania panamensis MHOM/CO/87/UA140 intracellular amastigotes infected in human […] cells after 72 hrs by flow cytometric method; format: functional, cell-based; conditions: MHOM/CO/87/UA140, 72 h
How it was run: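 PMA-treated U-937 cells (3 × 10^5 cells/mL) infected with stationary-phase GFP L. panamensis promastigotes (15:1), 3 h at 34 °C, then washed. After 24 h, compounds added at 50, 12.5, 3.125 and 0.78 µg/mL for 72 h at 37 °C. EC50 by Probit; triplicate, two experiments.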

Candida albicans [3] = experiment: Antifungal activity against Candida albicans ATCC 10231 incubated for 48 hrs under dark condition by broth microdilution method; format: functional; conditions: ATCC 10231, 48 h
How it was run: (§2)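 CLSI M27-A3 broth microdilution in RPMI-1640, DMSO ≤1%, compounds at 250-0.98 µg/mL final. Inoculum 1-5 × 10^3 CFU/mL. Incubated 48 h at 30 °C in a moist dark chamber, read at OD405. MIC80 and MIC50 taken from % inhibition dose-response curves (mean ± SEM, triplicate). Amphotericin B was the positive control.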

Cryptococcus neoformans [4] = experiment: Antifungal activity against Cryptococcus neoformans ATCC 32264 incubated for 48 hrs under dark condition by broth microdilution method; format: functional; conditions: ATCC 32264, 48 h; how it was run: as §2
Candida albicans [5] = experiment: Growth inhibition of Candida albicans ATCC 10231 at 250 ug/ml incubated for 48 hrs under dark condition by broth microdilution method relative to control; format: functional; conditions: ATCC 10231, 48 h, read-out: GI
How it was run: (§3)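 CLSI M27-A3 broth microdilution in RPMI-1640, DMSO ≤1%. Inoculum 1-5 × 10^3 CFU/mL. Incubated 48 h at 30 °C, dark. % inhibition = 100 − (OD405 test − sterility control)/(OD405 growth control − sterility control), with growth and sterility control wells. Triplicate.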

Candida albicans [6] = experiment: Growth inhibition of Candida albicans ATCC 10231 at 125 ug/ml incubated for 48 hrs under dark condition by broth microdilution method relative to control; format: functional; conditions: ATCC 10231, 48 h, read-out: GI; how it was run: as §3
Candida albicans [7] = experiment: Growth inhibition of Candida albicans ATCC 10231 at 62.5 ug/ml incubated for 48 hrs under dark condition by broth microdilution method relative to control; format: functional; conditions: ATCC 10231, 48 h, read-out: GI; how it was run: as §3
Candida albicans [8] = experiment: Growth inhibition of Candida albicans ATCC 10231 at 31.25 ug/ml incubated for 48 hrs under dark condition by broth microdilution method relative to control; format: functional; conditions: ATCC 10231, 48 h, read-out: GI; how it was run: as §3
Candida albicans [9] = experiment: Growth inhibition of Candida albicans ATCC 10231 at 15.62 ug/ml incubated for 48 hrs under dark condition by broth microdilution method relative to control; format: functional; conditions: ATCC 10231, 48 h, read-out: GI; how it was run: as §3
Candida albicans [10] = experiment: Growth inhibition of Candida albicans ATCC 10231 at 7.8 ug/ml incubated for 48 hrs under dark condition by broth microdilution method relative to control; format: functional; conditions: ATCC 10231, 48 h, read-out: GI; how it was run: as §3
Candida albicans [11] = experiment: Growth inhibition of Candida albicans ATCC 10231 at 3.4 ug/ml incubated for 48 hrs under dark condition by broth microdilution method relative to control; format: functional; conditions: ATCC 10231, 48 h, read-out: GI
Cryptococcus neoformans [12] = experiment: Growth inhibition of Cryptococcus neoformans ATCC 32264 at 250 ug/ml incubated for 48 hrs under dark condition by broth microdilution method relative to control; format: functional; conditions: ATCC 32264, 48 h, read-out: GI; how it was run: as §3
Cryptococcus neoformans [13] = experiment: Growth inhibition of Cryptococcus neoformans ATCC 32264 at 125 ug/ml incubated for 48 hrs under dark condition by broth microdilution method relative to control; format: functional; conditions: ATCC 32264, 48 h, read-out: GI; how it was run: as §3
Cryptococcus neoformans [14] = experiment: Growth inhibition of Cryptococcus neoformans ATCC 32264 at 62.5 ug/ml incubated for 48 hrs under dark condition by broth microdilution method relative to control; format: functional; conditions: ATCC 32264, 48 h, read-out: GI; how it was run: as §3
Cryptococcus neoformans [15] = experiment: Growth inhibition of Cryptococcus neoformans ATCC 32264 at 31.25 ug/ml incubated for 48 hrs under dark condition by broth microdilution method relative to control; format: functional; conditions: ATCC 32264, 48 h, read-out: GI; how it was run: as §3
Cryptococcus neoformans [16] = experiment: Growth inhibition of Cryptococcus neoformans ATCC 32264 at 15.62 ug/ml incubated for 48 hrs under dark condition by broth microdilution method relative to control; format: functional; conditions: ATCC 32264, 48 h, read-out: GI; how it was run: as §3
Cryptococcus neoformans [17] = experiment: Growth inhibition of Cryptococcus neoformans ATCC 32264 at 7.8 ug/ml incubated for 48 hrs under dark condition by broth microdilution method relative to control; format: functional; conditions: ATCC 32264, 48 h, read-out: GI; how it was run: as §3
Cryptococcus neoformans [18] = experiment: Growth inhibition of Cryptococcus neoformans ATCC 32264 at 3.4 ug/ml incubated for 48 hrs under dark condition by broth microdilution method relative to control; format: functional; conditions: ATCC 32264, 48 h, read-out: GI
Staphylococcus aureus [19] = experiment: Antibacterial activity against methicillin-sensitive Staphylococcus aureus ATCC 25923 after 24 hrs by resazurin dye based microdilution assay; format: functional; conditions: ATCC 25923, 24 h; how it was run: as §1
Staphylococcus aureus [20] = experiment: Antibacterial activity against methicillin-resistant Staphylococcus aureus ATCC 43300 after 24 hrs by resazurin dye based microdilution assay; format: functional; conditions: ATCC 43300, 24 h
How it was run: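 Broth microdilution in Mueller Hinton broth, inoculum 5 × 10^5 – 8 × 10^5. Compound stocks diluted in MHB with 5% DMSO and 0.1% Tween 80. Incubation 24 h at 35-37 °C. MIC is the lowest concentration with visible growth inhibition and/or by resazurin (1 mg/mL) read-out. Gentamicin as control. Run in duplicate, replicated at least three times.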

Staphylococcus aureus [21] = experiment: Antibacterial activity against vancomycin-intermediate Staphylococcus aureus after 24 hrs by resazurin dye based microdilution assay; format: functional; how it was run: as §1
Escherichia coli = experiment: Antibacterial activity against Escherichia coli ATCC 25922 after 24 hrs by resazurin dye based microdilution assay; format: functional; conditions: ATCC 25922, 24 h; how it was run: as §1
Pseudomonas aeruginosa = experiment: Antibacterial activity against Pseudomonas aeruginosa ATCC 27853 after 24 hrs by resazurin dye based microdilution assay; format: functional; conditions: ATCC 27853, 24 h; how it was run: as §1
Neisseria gonorrhoeae = experiment: Antibacterial activity against beta lactamase positive Neisseria gonorrhoeae ATCC 31426 by oxidase test; format: functional
How it was run: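 Agar dilution MIC on GC agar with 1% isovitalex containing increasing compound concentrations. Plates inoculated with about 1×10^4 CFU (5 µL). MIC is the lowest concentration that inhibited growth, with growth confirmed by oxidase test. Run in duplicate, repeated at least three times.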

Plasmodium falciparum = experiment: Antiplasmodial activity against chloroquine-sensitive Plasmodium falciparum 3D7 assessed as reduction in parasitic LDH activity after 48 hrs by Malstat reagent based […] method; format: functional; conditions: 3D7, 48 h
How it was run: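 Unsynchronized P. falciparum 3D7 at 0.5% parasitemia and 1% hematocrit in RPMI with 3% Albumax II. Exposed to 100, 25, 6.25 and 1.56 µg/mL for 48 h at 37 °C under 90% N2/5% CO2/5% O2. After three freeze-thaw cycles, LDH measured with Malstat and NBT/PES, 1 h in the dark, read at 650 nm. IC50 by Probit; triplicate, ≥2 experiments.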

U-937 = experiment: Cytotoxicity against human U937 cells after 72 hrs by MTT assay; format: cell-based; conditions: u-937, 72 h
How it was run: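 Exponentially growing U-937 at 1 × 10^5 cells/mL in RPMI-1640 with 10% FBS were exposed to 200, 50, 12.5 and 3.125 µg/mL for 72 h at 37 °C, 5% CO2. MTT for 3 h, stopped with isopropanol/SDS, formazan read at 570 nm, blank-corrected. LC50 by Probit from % viability against untreated cells. Triplicate, at least two independent experiments.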

Trypanosoma cruzi = experiment: Antitrypanosomal activity against Trypanosoma cruzi Tulahuen intracellular amastigote harboring LacZ infected in human U937 cells after 72 hrs by CPRG/Nonidet reagent based spectrophotometric method; format: functional, cell-based; conditions: U-937, 72 h
How it was run: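 U-937 cells at 2.5 × 10^5 cells/mL in RPMI-1640 with 10% serum and 0.1 µg/mL PMA were infected with β-galactosidase-transfected Tulahuen epimastigotes at 5 parasites per cell. Infected cells were exposed to 50, 12.5, 3.125 and 0.78 µg/mL for 72 h. CPRG (100 uM) and 0.1% Nonidet P-40 were added for 3 h, read at 570 nm. EC50 by Probit. Triplicate, at least two experiments; benznidazole as reference.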

What does the source list for `O=CN1N=C(c2ccc(Br)cc2)CC1c1cccc(Nc2ccnc3cc(Cl)ccc23)c1` (stereo not given)?
MIC (Klebsiella pneumoniae [1]): > 1000 µg/mL; MIC (Klebsiella pneumoniae [2]): > 1000 µg/mL; EC50 (Leishmania panamensis): 2.41 µg/mL (≈ 4.76 µM); MIC50 (Candida albicans [3]): 250 µg/mL (≈ 494 µM); MIC80 (Candida albicans [3]): ≥ 250 µg/mL; MIC50 (Cryptococcus neoformans [4]): 62.5 µg/mL (≈ 124 µM); MIC80 (Cryptococcus neoformans [4]): 250 µg/mL (≈ 494 µM); inhibition of growth at 250 µg/mL (Candida albicans [5]): 58.7%; inhibition of growth at 125 µg/mL (Candida albicans [6]): 31.4%; inhibition of growth at 62.5 µg/mL (Candida albicans [7]): 25.3%; inhibition of growth at 31.25 µg/mL (Candida albicans [8]): 19.2%; inhibition of growth at 15.62 µg/mL (Candida albicans [9]): 13%; inhibition of growth at 7.8 µg/mL (Candida albicans [10]): 8.36%; inhibition of growth at 3.4 µg/mL (Candida albicans [11]): 5.76%; inhibition of growth at 250 µg/mL (Cryptococcus neoformans [12]): 100%; inhibition of growth at 125 µg/mL (Cryptococcus neoformans [13]): 60.9%; inhibition of growth at 62.5 µg/mL (Cryptococcus neoformans [14]): 53.5%; inhibition of growth at 31.25 µg/mL (Cryptococcus neoformans [15]): 44.5%; inhibition of growth at 15.62 µg/mL (Cryptococcus neoformans [16]): 44.2%; inhibition of growth at 7.8 µg/mL (Cryptococcus neoformans [17]): 39.1%; inhibition of growth at 3.4 µg/mL (Cryptococcus neoformans [18]): 24.2%; MIC (Staphylococcus aureus [19]): > 1000 µg/mL; MIC (Staphylococcus aureus [20]): > 1000 µg/mL; MIC (Staphylococcus aureus [21]): > 1000 µg/mL; MIC (Escherichia coli): > 1000 µg/mL; MIC (Pseudomonas aeruginosa): > 1000 µg/mL; MIC (Neisseria gonorrhoeae): > 1000 µg/mL; EC50 (Plasmodium falciparum): 15.7 µg/mL (≈ 31 µM); LC50 (U-937): 0.6 µg/mL (≈ 1.19 µM); EC50 (Trypanosoma cruzi): 1.24 µg/mL (≈ 2.45 µM)
